Most compounds without a hit are left out; they make up all but 2.1% or so of the library.
thrombin 1536 = human alpha-thrombin inhibitors, primary screen, counter-screen for coagulation protease inhibitor project, biochemical, 1536-well, fluorogenic AMC substrate. Prothrombin (Homo sapiens), P00734. Boc-VPR-AMC fluorogenic substrate cleavage. 220,000 tested, 0.26% active. inhibition, % at 5 µM;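 active = inhibition at or above 40%; inactive = inhibition below 40%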
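Material: human alpha-thrombin protein; Also added: Boc-VPR-AMC substrate, 15 µM final; Timing: enzyme reaction carried out at room temperature; Signal: fluorescence, ex 355 nm, em 460 nm; Measure: % inhibition of thrombin; Controls: enzyme without compound as high, wells lacking enzyme as low.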
hK5 inh = human KLK5 protease inhibitors, primary screen, biochemical, 1536-well. 210,000 tested, 0.59% active. AID 873, 2007. recombinant hK5, fluorogenic AMC substrate cleavage. inhibition, % at 5 µM;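 active = inhibition of 40% or more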
Target sequence (Q9Y337 67-293 limits assumed): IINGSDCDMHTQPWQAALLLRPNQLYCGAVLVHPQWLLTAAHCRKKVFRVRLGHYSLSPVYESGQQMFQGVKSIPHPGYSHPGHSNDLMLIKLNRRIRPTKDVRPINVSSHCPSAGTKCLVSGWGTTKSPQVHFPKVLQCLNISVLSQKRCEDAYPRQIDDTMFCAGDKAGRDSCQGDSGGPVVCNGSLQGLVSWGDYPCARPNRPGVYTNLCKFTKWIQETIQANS
PGE2 EP2 inh = human EP2 receptor antagonists, primary screen, TR-FRET cAMP, C6 glioma cells. inhibition, % at 25 µM. Prostaglandin E2 receptor EP2 subtype (Homo sapiens), P43116. C6 glioma cells expressing human EP2; cells stimulated with saturating PGE2. 260,000 tested, 0.52% active;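 active = percent inhibition above 40 after rounding to a whole number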;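 note: rat C6 glioma host cells with rolipram phosphodiesterase inhibitor present; the protocol text gives 20 µM as final concentration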
Target sequence (P43116 whole entry, looked up): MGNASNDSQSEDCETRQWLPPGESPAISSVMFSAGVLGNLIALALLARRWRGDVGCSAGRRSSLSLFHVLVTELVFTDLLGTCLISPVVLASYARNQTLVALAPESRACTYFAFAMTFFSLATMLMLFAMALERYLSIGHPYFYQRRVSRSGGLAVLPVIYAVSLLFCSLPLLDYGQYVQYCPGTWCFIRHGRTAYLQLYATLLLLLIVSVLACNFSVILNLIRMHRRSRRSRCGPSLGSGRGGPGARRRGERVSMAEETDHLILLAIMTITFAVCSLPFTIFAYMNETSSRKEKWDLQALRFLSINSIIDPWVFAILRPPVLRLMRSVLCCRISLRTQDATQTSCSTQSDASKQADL
FXIIa inh = human FXIIa protease inhibitors, primary screen, biochemical, 1536-well; inhibition, % at 5 µM; AID 800, 2007; 220,000 tested, 0.3% active; purified FXIIa, Boc-QGR-AMC fluorogenic substrate, 2 h; in the data active = inhibition above about 40%
FXIa inh = human FXIa protease inhibitors, primary screen, biochemical, 1536-well | Coagulation factor XI (Homo sapiens), P03951 | 220,000 tested, 0.14% active | purified FXIa, Boc-Glu-Ala-Arg-AMC fluorogenic substrate | inhibition, % at 5 µM;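 active = inhibition of at least 40%; inactive = inhibition below 40%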;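 note: fluorescence of freed AMC excited at 355 nm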
EP2 mod = EP2 receptor modulators, cAMP readout, primary screen, cell-based, HTRF cAMP, PGE2 stimulation | induction, % at 25 µM | EP2-expressing cells, cAMP HTRF FRET, PGE2 co-stimulation | 260,000 tested, 0.83% active | Prostaglandin E2 receptor EP2 subtype (Homo sapiens), P43116;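 active = compounds whose cAMP rise, as percent of the full-agonist control response, exceeds 60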;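 note: rat C6 glioma line stably carrying human EP2 under a CMV promoter; the protocol text gives 20 µM as final concentration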
A number is an active result; - = inactive; . = no result given; ! = not confirmed by another sample.

SMILES	thrombin 1536	hK5 inh	PGE2 EP2 inh	FXIIa inh	FXIa inh	EP2 mod
CCc1cccc(CC)c1N(COC)C(=O)Cn1nnc2ccccc21	-	-	-	-	-	-
COc1ccc(CN2CCC(CNC(=O)c3cccc(OC)c3OC)CC2)cc1	.	.	.	.	.	-
CC(=O)Nc1ccc(NS(=O)(=O)c2ccc(C)cc2)cc1[N+](=O)[O-]	-	46.5	-	-	-	-
COc1cc2[nH]c(=O)c(C(=O)NCCCOC(C)C)c(O)c2cc1OC	.	.	-	.	.	-
Clc1ccccc1-c1ncnc2ccc(Br)cc12	-	-	-	-	-	63.8!
CCOC(=O)N1CC=C2C(C#N)=C(N)C(C#N)(C#N)C(c3cccc(O)c3)C2C1 (stereo not given)	.	.	-	.	.	-
COc1ccc(C[C@@H]2C(=O)N[C@H](C)C(=O)N(C)[C@@H]3Cc4ccc(cc4)Oc4cc(ccc4O)C[C@@H](C(=O)N[C@@H](C)C(=O)N[C@H](C)C(=O)N2C)N(C)C3=O)cc1	.	.	40.7	.	.	-
O=C(c1cccc(Cl)c1)N1CCN(Cc2ccncc2)CC1	-	-	-	-	-	-
COC(=O)c1cc(-c2ccc(C=C3C(=O)OC4(CCCC4)OC3=O)o2)ccc1Cl	.	.	88	.	.	-
COc1ccc(NS(=O)(=O)c2ccc(NC(=S)NC(=O)C(C)C)cc2)cc1	-	-	-	-	-	-
COc1cc(/C=N/Nc2cc(C)nc(NS(=O)(=O)c3ccccc3)n2)ccc1O	-	-	-	-	67	-
Cc1ccc(S(=O)(=O)NN2C(=O)/C(=C/c3cccn3C)SC2=S)cc1	-	41	-	-	-	-
Fc1cc(F)c2nc(N3CCCC3)sc2c1	-	-	-	103	-	-
Cc1ccc(C)c2[nH]c(=O)c(CN(Cc3ccco3)Cc3nnnn3C3CCCCC3)cc12	.	.	-	.	.	72
CC(C)C(=O)NC(=S)Nc1ccc(S(=O)(=O)Nc2ccccc2)cc1	-	43	-	-	-	-
CC(=O)N1CCN(c2ccc(NC(=O)COc3cc(C)cc(C)c3)cc2)CC1	.	.	-	.	.	-
Cc1ccc(S(=O)(=O)C/N=C(/NC(=S)N(c2ccccc2)c2ccccc2)c2ccccc2)cc1	-	-	-	-	-	61
COc1ccc(N2C(=O)[C@@H]3[C@H](C2=O)[C@H]2c4ccccc4C=CN2[C@@H]3C(=O)Nc2ccccc2)cc1	61	-	-	45	-	-
CCOc1ccc2[nH]c(=O)c(CN(Cc3ccco3)Cc3nnnn3C3CCCC3)cc2c1	.	.	-	.	.	64
CCCCc1ccc(C(=O)NC(C(=O)O)C(C)C)cc1 (stereo not given)	-	-	-	-	-	-
COC(=O)C1=CN(Cc2ccc(OC)cc2)C=C(C(=O)OC)C1c1cccs1	-	-	-	-	-	-
CCN(CC)Cc1ccccc1Sc1ccccc1	44	44	-	-	-	-
CCc1ccc(S(=O)(=O)/N=C2/C=C(Sc3ncn[nH]3)C(=O)c3ccccc32)cc1	-	-	61	-	-	-
CC(C)Cc1cc(C(=O)N2CCN(Cc3ccco3)C[C@@H]2C(C)C)no1	.	.	.	.	.	-
COC(=O)[C@H]1[C@@H]2C[C@H]3c4[nH]c5ccccc5c4CCN3C[C@H]2CC[C@@H]1O	.	.	41.2	.	.	-
SMILES	thrombin 1536	hK5 inh	PGE2 EP2 inh	FXIIa inh	FXIa inh	EP2 mod
COc1ccc(C(=O)N/N=C/c2cc3ccccc3[nH]c2=O)cc1	-	-	-	60.0	51.5	-
Cc1noc(C)c1COc1ccc(C(=O)OCC(=O)NC2CCCCC2C)cc1 (stereo not given)	-	43	-	-	-	-
Cc1cc(OCC(C)C)ccc1/C(O)=C1/C(=O)C(=O)N(Cc2cccnc2)C1c1ccncc1 (stereo not given)	-	-	-	-	-	-
CC(C)n1c(=O)n(CC(=O)NCCc2ccccc2)c2cccnc21	.	.	-	.	.	-
CCCSc1nc(C)nc2c1c(=O)n(C)c(=O)n2C	-	-	-	-	-	-
N#Cc1cc2cc3c(cc2nc1SCC(=O)NCCc1ccccc1)OCCO3	.	.	-	.	.	73
CC(=O)n1nc(-c2ccc(C)cc2)nc1NCc1ccc(F)cc1	93.8	-	-	-	-	-
COCCNC(=O)c1c(NC(=O)c2ccc(OC)c(OC)c2)sc2c1CCCC2	.	.	-	.	.	-
Cc1sc(N(Cc2ccco2)C(=O)C2CC2)nc1C(=O)Nc1ccc(Cl)cc1	.	.	-	.	.	-
Cc1cc(C(=O)N/N=C/c2c(C)nn(-c3ccccc3)c2C)n[nH]1	-	89.2	-	-	-	-
CNC(=O)COC(=O)c1ccc(Cl)c(S(N)(=O)=O)c1	-	49	-	-	-	-
COC(=O)c1c(NC(=O)CC2SC(N)=NC2=O)sc2c1CCC(C)C2 (stereo not given)	-	-	-	-	-	-
Cc1ccc(NC2=C/C(=N\S(=O)(=O)c3cccs3)c3ccccc3C2=O)c(C)c1	-	-	44	-	-	-
COC(=O)c1cccc(NC(=O)CSc2nccc(C)n2)c1	.	.	-	.	.	-
O=C(COC(=O)c1ccccc1Br)Nc1ccc(F)cc1	-	-	-	41.3	-	-
COc1ccc(C(=O)/C=C2/Sc3cc4c(cc3N2C)OCO4)cc1	-	-	77	-	-	-
CN1/C(=C/C(=O)c2ccc(Cl)cc2)Sc2cc3c(cc21)OCO3	-	-	75	-	-	-
CCn1c(SCC(=O)N2CCCC(C)C2)nnc1-c1ccco1 (stereo not given)	.	.	-	.	.	71.1
COc1ccccc1C(=O)n1nc(-c2cccnc2)nc1NCc1ccccc1	.	-	-	-	-	-
CCN1CCN(C(=O)c2ccc(NC(C)=O)cc2)CC1	.	.	-	.	.	-
COc1cc(OC)cc(-c2n[nH]c(=S)n2-c2ccc3c(c2)OCCO3)c1	41	-	-	.	-	-
CSc1nc(N2CCOCC2)c2sccc2n1	-	-	-	-	-	-
COC(=O)CNC(=O)C(Cc1c[nH]c2ccccc12)NC(=O)OC(C)(C)C (stereo not given)	-	43.5	-	-	-	-
C=CCNc1nnc(SCC(=O)NCc2ccccc2)c2ccccc12	.	.	-	.	.	-
CC[C@@H](Cn1nnc2ccccc2c1=O)NC(=O)C1CCCCC1	.	.	-	.	.	-
FC(F)(F)c1ccc(N=Cc2sc(N3CCOCC3)nc2-c2ccccc2)cc1	-	-	46	-	-	-
COc1ccc(Cn2c(-c3ccccc3)nc3c(c(=O)c4ccccc4n3C)c2=O)cc1	-	-	-	-	-	-
Cc1nn(C)c(C)c1/C=C(/C(=O)C(C)(C)C)n1cncn1	-	-	-	-	-	-
CCOc1ccc(Oc2nc(NC(C)(C)C)nc(OC)n2)nn1	.	.	-	.	.	-
Cc1cc(NC(=O)CN2CCCCC2)no1	.	-	-	-	-	-
